Experimental findings from ChEMBL document CHEMBL1817668, “Synthesis of 6-[¹⁸F]fluoro-PBR28, a novel radiotracer for imaging the TSPO 18 kDa with PET” (Bioorg Med Chem Lett, 2011) are described below.

Calls of active or inactive are those of the source. The rule behind the calls is not given here.

One may read the logD as the decadic logarithm of the distribution of all forms, ionised or not, between an organic phase and buffer at a given pH. Lower therefore signals lower lipophilicity. Usually logP stands for a log measure of how a compound divides between an organic and an aqueous phase. Read a high logP as higher lipophilicity. One may read the Ki as the equilibrium dissociation constant of an inhibitor or competing ligand from its target. High values mean lower affinity, low ones higher affinity.

The nature of data set [1]: Octanol-buffer partition coefficient, log D of the compound at pH 7.4 by shake flask method. In kind it is physicochemical. The method, boiled down: (§1)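 Shake-flask partition of the [18F]-labelled radioligand. Log D7.4 was measured between n-octanol and buffer pH 7.4, and log P between n-octanol and water.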
Data set [2] is described as follows: Octanol-water partition coefficient, log P of the compound by shake flask method. It counts as physicochemical. The method, boiled down: as §1
The test system of another data set is Brain. Kind of data set: Ratio of drug uptake in ipsi to contralateral side of AMPA lesioned rat brain after 60 mins post injection. In kind it is ADME, tissue-based. To be noted: in vivo, 1 h. The method, boiled down: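 MicroPET imaging of rats with AMPA-induced brain lesions after injection of the fluorine-18-labelled radiotracer. Uptake in the lesioned (ipsilateral) striatal area is compared with the corresponding area of the intact contralateral hemisphere at 60 min post-injection. Time-activity curves are followed for lesioned and non-lesioned striatum over the scan.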

Data set [3] deals with Striatum. Kind of data set: Drug uptake in AMPA lesioned rat striatum after 1-2 mins post injection. In kind it is ADME, tissue-based. The settings on record: in vivo.
Data set [4] deals with Striatum. Kind of data set: Drug uptake in rat striatum after 1-2 mins post injection. It counts as ADME, tissue-based. The settings on record: in vivo.
Data set [5] is filed under the species Rattus norvegicus. Kind of data set: Ex vivo binding affinity to TSPO in AMPA lesioned rat assessed as increase in ipsi to contralateral ratio by auto radiography. It counts as functional, organism-based.
In the next data set the test system is C6. Kind of data set: Induction of pregnenolone synthesis in rat C6 cells at 40 uM after 2 hrs by ELISA relative to control. In kind it is functional. The method, boiled down:
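Rat C6 glioma cells were exposed to ligand at 40 μM. Released pregnenolone was measured by competitive ELISA and expressed as % above control. Mean ± SEM of at least three independent experiments.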

For data set [6], the species on record is Rattus norvegicus. Kind of data set: Displacement of [3H]Flunitrazepam from CBR in rat cerebral cortex at 0.1 uM. It counts as tissue-based. The method, boiled down: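 Competition binding against [3H]flunitrazepam, a reference central benzodiazepine receptor ligand, in a rat cerebral cortex homogenate screen. […]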

In data set [7] the target is T1, Translocator protein (Rattus norvegicus, UniProt P16257). Kind of data set: Displacement of [3H]PK11195 from TSPO in rat heart membrane homogenate. It counts as cell membranes.
T1 sequence (P16257 whole entry, looked up): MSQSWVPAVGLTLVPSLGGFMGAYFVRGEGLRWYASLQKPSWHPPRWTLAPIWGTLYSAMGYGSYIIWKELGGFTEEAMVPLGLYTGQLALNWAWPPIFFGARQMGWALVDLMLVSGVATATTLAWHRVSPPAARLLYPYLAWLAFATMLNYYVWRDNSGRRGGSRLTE
For data set [8], the target named is T1, Translocator protein. Briefly: Displacement of [3H]PK11195 from TSPO in rat kidney mitochondrial fraction. It counts as tissue-based. A general note: Displacement assays read how much labelled ligand stays bound in the presence of the test substance.
For data set [9], the target named is Translocator protein (Homo sapiens, UniProt P30536). Kind of data set: Displacement of [3H]PK11195 from TSPO in human HEK293 mitochondrial fraction.
Translocator protein (Homo sapiens, UniProt P30536), sequence (P30536 whole entry): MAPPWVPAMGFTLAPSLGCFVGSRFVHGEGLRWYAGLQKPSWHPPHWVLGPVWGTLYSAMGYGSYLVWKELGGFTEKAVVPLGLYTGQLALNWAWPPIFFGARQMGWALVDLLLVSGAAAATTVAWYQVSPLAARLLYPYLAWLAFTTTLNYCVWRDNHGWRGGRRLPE

As for `COc1ccccc1CN(C(C)=O)c1cnc([18F])cc1Oc1ccccc1`, the log distribution coefficient (logD) in [1] was 2.82. The compound further yielded a logP in data set [2] of 2.77. Besides, in the data set with Brain, the Ratio worked out at 2.2. For the same compound, the Drug uptake entry with Striatum [3] and in the data set on Striatum [4] was “Active” in each case.
For `CCOC(=O)c1ncn2c1CN(C)C(=O)c1cc(F)ccc1-2`, in the data set listed under Rattus norvegicus [5], the outcome was Active.
In the case of `CCC(C)N(C)C(=O)c1cc2ccccc2c(-c2ccccc2Cl)n1` (configuration not stated) [PK-11195], the Activity with C6 turned out to be 37%. Further, the outcome in the data set filed under Rattus norvegicus [5] was inactive.
Regarding `COc1ccccc1CN(C(C)=O)c1cnc(F)cc1Oc1ccccc1`, the Activity in the data set listed under Rattus norvegicus [6] is below 10%; with C6, 16.45%. The values for the inhibition constant Ki on Translocator protein [7], on Translocator protein [8] and on Translocator protein [9] were 0.44 nM, 3.9 nM and 1.19 nM, respectively. Also, the outcome in the data set listed under Rattus norvegicus [5] was inactive. Moreover, the outcome in the data set filed under Rattus norvegicus [5] (tested as the 18F-labelled form) was Active.
Take `CCC(C)N([11CH3])C(=O)c1cc2ccccc2c(-c2ccccc2Cl)n1` (configuration not stated): the Drug uptake entry with Striatum [3] and in the data set with Striatum [4] was “Active” each time.
